Assay outcomes from PubChem.
Compounds with a hit are over-represented: about 9.3% of the library has one in this group of screens.
Ecoli WT expand: growth inhibitors of E. coli BW25113 wild type | growth inhibition, % at 100 µM | OD600 absorbance | 0.15% of 98,000 active;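 active = growth inhibition above about 50% at one test dose, limit read from the data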;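 also: growth measured after 20 h incubation at 37 °C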
PostGolgi yeast: growth inhibition of a yeast mutant, post-Golgi transport screen; post-Golgi transport phenotypic cell assay; 0.9% of 98,000 active; inhibition, % at 10 µM;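 also: yeast cells grown in 1536-well plates; yeast grown about 18 h at 30C before absorbance read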
Ecoli tolC: growth inhibitors of E. coli BW25113 tolC mutant; OD615; growth inhibition, % at 10 µM (by protocol); 2.2% of 65,000 active; AID 573;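 active = growth inhibition at or above a cutoff equal to the mean over every tested compound plus 3 SD, cut at about 60% in these data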;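 also: growth measured after 20 h incubation at 37 °C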
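test system = E. coli BW25113 ΔtolC::kan bacteria | medium = LB with kanamycin 50 µg/mL | signal = OD at 615 nm | schedule = 37 °C, 20 h exposure | evaluation = % inhibition of E. coli growth | compound dosing = one dose of 10 µM final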
D1 mod: D1 dopamine receptor (human) allosteric modulation; HEK293 D1, CRE-luciferase, dopamine EC30 potentiation; actives deviate in either direction; B-score at 10 µM; 5.9% of 58,000 active; AID 641;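 active = luminescence count or its row- and column-corrected plate score outside the 99.7% band of the plate's sample wells, on either side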
Target sequence (P21728 whole entry, looked up): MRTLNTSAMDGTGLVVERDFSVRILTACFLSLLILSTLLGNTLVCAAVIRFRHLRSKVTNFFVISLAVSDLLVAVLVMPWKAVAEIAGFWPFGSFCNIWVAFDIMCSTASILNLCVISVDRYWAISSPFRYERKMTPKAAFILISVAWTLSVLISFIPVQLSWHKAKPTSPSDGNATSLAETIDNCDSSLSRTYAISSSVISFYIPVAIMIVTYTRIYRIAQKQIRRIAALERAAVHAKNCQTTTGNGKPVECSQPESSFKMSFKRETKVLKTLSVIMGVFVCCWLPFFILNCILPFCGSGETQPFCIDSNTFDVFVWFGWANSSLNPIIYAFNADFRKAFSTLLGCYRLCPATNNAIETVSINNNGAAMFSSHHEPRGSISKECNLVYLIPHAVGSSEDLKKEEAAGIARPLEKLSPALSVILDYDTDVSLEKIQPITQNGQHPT
hDAT+cocaine: modulates human dopamine transporter uptake under cocaine | B-score at 10 µM | LLC-PK1 hDAT cells, [14C]-dopamine uptake with cocaine IC80; actives deviate in either direction | 1.3% of 110,000 active | Q01959;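 active = Z score or B-score, a plate-position-corrected score, falls beyond the plate's 99.7% confidence bounds, in either direction; inactive = both scores lie inside the 99.7% bounds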;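 also: scored against the spread of the other compound wells on the same plate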
PostGolgi ctrl: inhibits growth of the yeast control strain; efflux-deficient yeast background strain, growth absorbance A615, 16 h; inhibition, % at 10 µM; 5% of 98,000 active; AID 738
* hit, by the source's call; nt = no result given. Rule as the data show it, unless noted: active = inhibition above about 30%; inactive = the rest.

SMILES | Ecoli WT expand | PostGolgi yeast | Ecoli tolC | D1 mod | hDAT+cocaine | PostGolgi ctrl
Cc1nc2cccc(C)n2c(=O)c1Cl | 7 | -8 | nt | nt | -0.78 | 4
Cc1ccc(CNC(=O)c2cc3c(C)nc4ccccc4c3o2)cc1 | -12 | 1 | nt | nt | 1.3 | 14
COc1cc(OC)cc(-c2nnc(SCC(=O)Nc3cc(C)on3)o2)c1 | nt | nt | 8 | -0.035 | nt | nt
c1ccc(/N=C2\N=C(Nc3ccccn3)c3ccccc32)nc1 | nt | nt | -6 | 14* | nt | nt
Cc1cc(Cl)ccc1OCCCC(=O)N1CCN(C)CC1 | 0 | 10 | nt | nt | 1 | -2
O=C(O)CCC(=O)OCC1CCCO1 (configuration not stated) | 0 | -13 | -15 | -0.093 | 0.55 | 10
COC(=O)c1cccc(COC(=O)c2ccccc2NC(=O)c2ccco2)c1 | -17 | -1 | -4 | 2.8 | 0.22 | 1
Fc1ccccc1CSc1nnc(-c2cnccn2)n1Cc1ccco1 | -8 | 6 | 21 | -0.033 | nt | 17
O=C(Nc1cccc(F)c1)C1CCN(C(=O)c2ccccc2Cl)CC1 | 2 | 8 | nt | nt | 1.7 | 0
CSc1nnc2n(C)c3c(c(=O)n12)C1(CCCC1)Cc1ccccc1-3 | -1 | 1 | 20 | nt | -0.92 | 38*
CCC(=O)Nc1nc2ccc(NC(C)=O)cc2s1 | 7 | -1 | 2 | 0.032 | 0.36 | -8
CCNc1nc(NCC)nc(-n2nc(C)cc2C)n1 | 9 | 5 | 54 | 2.5 | -0.26 | 20
COc1cccc(NC(=O)N2CCN(c3cccc(C)c3C)CC2)c1 | -6 | -7 | 72* | 0.016 | 2 | -1
CCCNS(=O)(=O)c1ccc(OCC(=O)NCc2ccc3c(c2)OCO3)cc1 | 6 | 14 | 6 | 0.47 | -1.7 | 2
C=CCn1c(SCCN2CCOCC2)nc2c1c(=O)[nH]c(=O)n2C | 4 | -7 | -15 | 0.11 | 1.4 | 4
O=S(=O)(NCc1csc(-c2cccnc2)n1)c1ccc(Cl)s1 | 6 | 4 | nt | nt | -0.075 | 13
CC1CCCN(C(=O)c2ccc3c(=O)n(Cc4ccc5c(c4)OCO5)c(=S)[nH]c3c2)C1 (configuration not stated) | -4 | -1 | nt | nt | 0.11 | 47*
COc1ccc(C2=Nn3c(nnc3-c3ccccn3)SC2)cc1OC | 8 | -2 | 16 | nt | -0.25 | 25
CC(C)c1nc(-c2c(N)n(C)c(=O)n(C)c2=O)sc1C(=O)C(C)(C)C | -11 | -3 | -3 | nt | -0.93 | 12
CCOc1cccc(C(=O)Nc2nnc(-c3ccco3)s2)c1 | -7 | -13 | 10 | -3.7* | -0.35 | 21
Fc1ccc(-c2nnc(CN3CCC(c4nc5ccccc5s4)CC3)o2)cc1 | -1 | 16 | -1 | -0.93 | -0.042 | 38*
Cc1cc2c(cc1C)CSC(c1c(O)ccc3ccccc13)SC2 | -4 | 103* | nt | nt | 1.2 | 100*
Cc1ccccc1OCCCCc1c(C)n[nH]c1C | 9 | 2 | 100* | -1.5 | -0.34 | 46*
COc1ccc(C(=O)NC(=O)Nc2cc(C)ccn2)cc1 | -3 | 5 | -8 | -6* | -1.5 | -10
Cc1cc(OCC(=O)Nc2ccncc2)ccc1Br | 21 | 13 | 9 | -3.3* | -0.81 | 23
SMILES | Ecoli WT expand | PostGolgi yeast | Ecoli tolC | D1 mod | hDAT+cocaine | PostGolgi ctrl
COc1ccc(C)cc1NC(=O)CN(c1ccccc1)S(C)(=O)=O | -9 | -11 | -1 | -0.11 | -0.00084 | 3
COc1ccc([C@@H]2C=C(C(=O)O)O[C@H](OCCCCO)C2)cc1 | nt | nt | nt | nt | 0.42 | nt
C=CCn1c(NC)cc(=O)n(C)c1=O | 1 | -9 | -15 | 0.12 | -9.1* | -1
Nc1nc(-c2ccc(Br)s2)c(Br)s1 | 0 | -1 | 20 | 1.9 | -0.27 | 51*
N#CCOc1nc(N2CCCC2)nc(N2CCCC2)n1 | 0 | 8 | nt | nt | -0.98 | -10
O=C(c1ccccc1)N1CC(COc2ccccc2)OC(c2cccnc2)O1 (configuration not stated) | -3 | 48* | 11 | -0.8 | -0.025 | 31*
Cc1cc(NC(=O)c2noc3c2CCCC3)nn1Cc1ccc(Cl)cc1 | 6 | -11 | 81* | -0.5 | -0.28 | 23
CN1CCc2c(sc3nc(SCC(N)=O)n(-c4ccccc4)c(=O)c23)C1 | -2 | -2 | -12 | 0.65 | -0.99 | 25
Cc1cc(C(=O)CN2C(=O)C3CC=CCC3C2=O)c(C)n1-c1ccccc1 (configuration not stated) | 0 | -4 | 13 | -3.6* | 0.79 | 2
Nc1ccc(-c2nc3ccccc3[nH]2)cc1 | 15 | -3 | 9 | -3.5* | 0.56 | 19
Cc1ccc(Cl)cc1N1CCN(S(=O)(=O)c2ccc3c(c2)oc(=O)n3C)CC1 | -1 | -3 | 18 | nt | 1.2 | 37*
O=C(c1ccc(F)cc1)N1CCN(c2cc(N3CCCCC3)c(F)cc2[N+](=O)[O-])CC1 | -14 | 1 | nt | nt | 0.017 | 25
COc1ccc(C(=O)N2CCCCC2)cc1S(=O)(=O)Nc1ccccc1 | 6 | -2 | -5 | nt | -0.96 | 1
COc1c(C)cc(Br)cc1C(=O)Nc1cccc(NC(=O)c2ccco2)c1 | -19 | 31* | 74* | -1.1 | 0.54 | 56*
CC(C)Oc1ccccc1C1CC(=O)Nc2cc3c(cc21)OCO3 (configuration not stated) | 3 | 2 | 10 | -1.4 | 0.33 | 31*
O=C(C1CCN(S(=O)(=O)c2ccc(F)cc2)CC1)N1CCOCC1 | 0 | 0 | -10 | -0.38 | -1.3 | -3
O=C1c2oc3ccccc3c(=O)c2C(c2ccc(Cl)cc2)N1c1ncccn1 (configuration not stated) | nt | nt | -8 | -0.013 | nt | nt
CC1CCC(n2c(=S)[nH]c3ccccc3c2=O)CC1 (configuration not stated) | -7 | 3 | 6 | 0.59 | -0.044 | 49*
Cc1c(C(=O)Nc2nccs2)sc2nc(-c3cccs3)cc(C(F)(F)F)c12 | -16 | -5 | nt | nt | 0.094 | -10
O=C(Nc1ccc(S(=O)(=O)N2CCCc3ccccc32)cc1)C1CCCO1 (configuration not stated) | -11 | 6 | 68* | 0.31 | 2 | 27
CC1=NN(c2ccccc2)C(=O)/C1=C/c1cc2cc(C)ccc2nc1N1CCCCC1 | -16 | 0 | nt | nt | -1 | 48*
CCCC(C)C(=O)Nc1nc(C)c(-c2csc(Nc3ccccc3OC)n2)s1 (configuration not stated) | -7 | -2 | nt | nt | 0.4 | 1
CC(C)NC(=O)CSc1nnc(C2CC2)n1-c1ccccc1 | 8 | -2 | nt | nt | 0.15 | 1
Clc1ccccc1CNc1ncnc2nc[nH]c12 | 13 | 7 | -3 | 0.86 | -1.4 | 16
O=c1[nH]c2ccc(Cl)cc2c(-c2ccccc2)c1SC(=S)N1CCCCC1 | -4 | 4 | nt | nt | 3.4* | 23
CCOC(=O)c1c(NC(=O)CSc2nnc(C)s2)sc2c1CCC(CC)C2 (configuration not stated) | nt | nt | nt | nt | 2.2* | nt
